{
  "source": "ChEMBL document CHEMBL1150804",
  "about": "“Nonnucleoside inhibitor of measles virus RNA-dependent RNA polymerase complex activity” (Antimicrob Agents Chemother, 2007)",
  "key": {"[1]": {"assay": "Cytotoxicity against african green monkey Vero cells expressing human SLAM by Promega assay", "format": "cell-based", "settings": "chlorocebus sabaeus", "in_short": "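LDH-release assay: 12,000 cells/well exposed 24 h at 37°C to twofold compound dilutions (top 150 μM, or 300 μM for one compound), four replicates. Formazan read at 490 nm; % viability = 100 − [(experimental − background)/(maximum − background) × 100]; four experiments.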"}, "Measles morbillivirus [2]": {"system": "Measles morbillivirus", "assay": "Antiviral activity against measles virus Edm in Vero cells expressing human SLAM assessed as reduction of virus yield", "format": "functional, organism-based"}, "[3]": {"assay": "Selectivity index, ratio of CC50 for african green monkey Vero cells by Promega assay to IC50 for measles virus Edm", "format": "functional"}, "[4]": {"assay": "Selectivity index, ratio of CC50 for african green monkey Vero cells by trypan blue exclusion assay to IC50 for measles virus Edm", "format": "functional"}, "[5]": {"assay": "Cytotoxicity against african green monkey Vero cells expressing human SLAM assessed as reduction in viable cells after 30 hrs by trypan blue exclusion assay", "format": "cell-based", "settings": "chlorocebus sabaeus", "in_short": "(§1)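 Trypan blue exclusion: 2 × 10^5 cells/well with fivefold compound dilutions (top 500 μM), 37°C for 30 h, three replicates per concentration. Detached cells stained with trypan blue 15 min at room temperature; live cells counted on a hemacytometer; expressed vs DMSO controls; three experiments.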"}, "Measles morbillivirus [6]": {"system": "Measles morbillivirus", "assay": "Antiviral activity against measles virus assessed as inhibition of virus mediated cytopathogenicity at 15 uMby syncytium formation assay", "format": "functional, organism-based", "settings": "15 uM"}, "Measles morbillivirus [7]": {"system": "Measles morbillivirus", "assay": "Antiviral activity against measles virus genotype C assessed as reduction of virus yield", "format": "functional, organism-based", "in_short": "(§2)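 Clinical MV isolates (grown on Vero-SLAM) infected at MOI 0.1 PFU/cell into 4 × 10^5 cells with threefold compound dilutions (top 37.5 μM) or DMSO at 37°C. At 36 h, cell-associated virus titered by TCID50; EC50 at 50% of DMSO yield; two experiments.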"}, "Measles morbillivirus [8]": {"system": "Measles morbillivirus", "assay": "Antiviral activity against measles virus genotype H2 assessed as reduction of virus yield", "format": "functional, organism-based", "in_short": "as §2"}, "Morbillivirus canis": {"system": "Morbillivirus canis", "assay": "Antiviral activity against Canine distemper virus assessed as reduction of virus yield", "format": "functional, organism-based", "in_short": "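Virus-yield dose-response: 4 × 10^5 cells/well infected at MOI 0.1 PFU/cell (CDV stocks grown on Vero-dogSLAM) with twofold compound dilutions (top 75 μM) or DMSO; kept at 37°C with compound. At 36 h, cell-associated virus titered by TCID50 (Spearman-Karber); titers normalized to DMSO; EC50 taken at 50% of DMSO yield; two experiments.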"}, "Measles morbillivirus [9]": {"system": "Measles morbillivirus", "assay": "Antiviral activity against measles virus assessed as reduction of virus yield at 15 uM administered 12 hrs postinfection", "format": "functional", "design": "scale not given: the % may be the effect or the level left", "in_short": "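One-step time-of-addition: 3 × 10^5 cells infected with MV at MOI 1.0 PFU/cell; compound (15 μM final) added at set times postinfection; DMSO controls. At 20 h postinfection, cell-associated virus harvested and titered by TCID50; two experiments.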"}, "Measles morbillivirus [10]": {"system": "Measles morbillivirus", "assay": "Antiviral activity against measles virus assessed as inhibition of viral H and F protein-mediated cell-cell fusion", "format": "functional, organism-based", "in_short": "(§3)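 Cells (6 × 10^5/well) transfected with 4 μg each of MV H and F plasmids; at 4 h moved into wells with twofold compound dilutions (top 150 μM). Fusion scored microscopically, photographed at 24 h; at 48 h syncytium-linked cytotoxicity measured by LDH-release assay, % vs DMSO; four replicates.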"}, "Measles morbillivirus [11]": {"system": "Measles morbillivirus", "assay": "Antiviral activity against measles virus genotype D9 assessed as reduction of virus yield", "format": "functional, organism-based", "in_short": "as §2"}, "Measles morbillivirus [12]": {"system": "Measles morbillivirus", "assay": "Antiviral activity against measles virus Edm in Vero cells expressing human SLAM assessed as reduction of virus yield preincubated in culture medium for 24 hrs", "format": "functional, organism-based"}, "Escherichia phage T7": {"system": "Escherichia phage T7", "assay": "Inhibition of Enterobacteria phage T7 polymerase assessed as F protein synthesis by in vitro transcription/translation assay", "in_short": "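Cell-free rabbit reticulocyte lysate with 0.5 μg T7-promoter MV F plasmid, 20 μCi [35S]methionine and 50 μM compound or DMSO, 30°C for 90 min. Products separated on 12% SDS gels and autoradiographed. Control: plasmid with F gene reversed relative to the T7 promoter.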"}, "[13]": {"system": "Measles virus genotype D6", "assay": "Antiviral activity against measles virus genotype D6 assessed as reduction of virus yield", "format": "functional, organism-based", "settings": "Measles morbillivirus", "in_short": "as §2"}, "Measles morbillivirus [14]": {"system": "Measles morbillivirus", "assay": "Antiviral activity against measles virus genotype B3-2 assessed as reduction of virus yield", "format": "functional, organism-based", "in_short": "as §2"}, "BSR T7/5 [15]": {"system": "BSR T7/5", "assay": "Inhibition of measles virus RNA-dependent RNA polymerase complex activity in BSR T7/5 cells assessed as CAT promoter expression by minireplicon assay", "format": "cell-based", "settings": "Measles morbillivirus", "in_short": "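BSR T7/5 cells (5 × 10^5) transfected with MV L (0.24 μg), N (0.94 μg), P (0.29 μg) plasmids plus 2 μg CAT minigenome; controls lacked L. At 2 h, threefold compound dilutions (top 30 μM) or DMSO added.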"}, "Measles morbillivirus [16]": {"system": "Measles morbillivirus", "assay": "Antiviral activity against measles virus genotype G2 assessed as reduction of virus yield", "format": "functional, organism-based", "in_short": "as §2"}, "[17]": {"system": "Measles virus genotype D7", "assay": "Antiviral activity against measles virus genotype D7 assessed as reduction of virus yield", "format": "functional, organism-based", "settings": "Measles morbillivirus", "in_short": "as §2"}, "Measles morbillivirus [18]": {"system": "Measles morbillivirus", "assay": "Antiviral activity against measles virus assessed as inhibition of viral H and F protein-mediated cell-cell fusion at 150 uM", "format": "functional, organism-based", "in_short": "as §3"}, "[19]": {"system": "Human parainfluenza virus 2", "assay": "Antiviral activity against human parainfluenza virus 2 assessed as reduction of virus yield at 75 uM", "format": "functional, organism-based", "settings": "Human orthorubulavirus 2"}, "Measles morbillivirus [20]": {"system": "Measles morbillivirus", "assay": "Antiviral activity against measles virus genotype G3 assessed as reduction of virus yield", "format": "functional, organism-based", "in_short": "as §2"}, "Measles morbillivirus [21]": {"system": "Measles morbillivirus", "assay": "Antiviral activity against measles virus assessed as inhibition of viral H and F protein-mediated cell-cell fusion at 15 uM", "format": "functional, organism-based", "in_short": "as §3"}, "BSR T7/5 [22]": {"system": "BSR T7/5", "assay": "Inhibition of Nipah virus RNA-dependent RNA polymerase complex activity in BSR T7/5 cells assessed as CAT promoter expression by minireplicon assay", "format": "cell-based", "settings": "Henipavirus nipahense", "in_short": "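BSR T7/5 cells (T7 polymerase-expressing) transfected with plasmids for Nipah L (0.4 μg), N (1.25 μg), P (0.8 μg) plus 3.5 μg Nipah CAT minigenome reporter; controls lacked L plasmid. Compound added 2 h posttransfection in threefold dilutions (highest 30 μM), DMSO controls.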"}, "Vero": {"system": "Vero", "assay": "Cytotoxicity against african green monkey Vero cells expressing human SLAM assessed as reduction in viable cells at 500 uM after 30 hrs by trypan blue exclusion assay", "format": "cell-based", "settings": "chlorocebus sabaeus", "in_short": "as §1"}, "Measles morbillivirus [23]": {"system": "Measles morbillivirus", "assay": "Antiviral activity against measles virus Alaska assessed as reduction of virus yield in presence of 10 mg/ml BSA", "format": "functional, organism-based", "in_short": "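Specificity test with MV-Alaska: 4 × 10^5 cells infected in serum-free medium at MOI 0.1 or 0.5 PFU/cell with fourfold dilutions (top 12.5 μM), with or without BSA at 10 mg/ml final.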"}, "Measles virus genotype A": {"system": "Measles virus genotype A", "assay": "Antiviral activity against measles virus genotype A assessed as reduction of virus yield", "format": "functional, organism-based", "settings": "Measles morbillivirus", "in_short": "as §2"}},
  "note": "Active and inactive are the calls of the source. No cut-off for these calls is given here.",
  "data": [
    {"smiles": "Cc1ccc2nsnc2c1S(=O)(=O)Nc1ccc(Cl)cc1", "values": [
      {"measurement": "CC50", "setting": "[1]", "result": 100000, "unit": "nM"},
      {"measurement": "EC50", "setting": "Measles morbillivirus [2]", "result": 2000, "unit": "nM"},
      {"measurement": "Ratio CC50/EC50", "setting": "[3]", "result": 50}
    ]},
    {"smiles": "Cc1ccc2[nH]c(=O)c(CNS(=O)(=O)c3ccccc3)c(-c3ccccc3)c2c1", "values": [
      {"measurement": "CC50", "setting": "[1]", "result": "> 150000", "unit": "nM"},
      {"measurement": "Ratio CC50/EC50", "setting": "[4]", "result": 4.5},
      {"measurement": "EC50", "setting": "Measles morbillivirus [2]", "result": 15700, "unit": "nM"},
      {"measurement": "Ratio CC50/EC50", "setting": "[3]", "result": ">10"},
      {"measurement": "CC50 at 30 h", "setting": "[5]", "result": 71000, "unit": "nM"}
    ]},
    {"smiles": "O=C(NC(=O)N(c1ccc(Cl)cc1)S(=O)(=O)c1ccccc1)Nc1ccccc1Cl", "values": [
      {"measurement": "CC50", "setting": "[1]", "result": 121000, "unit": "nM"},
      {"measurement": "EC50", "setting": "Measles morbillivirus [2]", "result": 2800, "unit": "nM"},
      {"measurement": "Ratio CC50/EC50", "setting": "[3]", "result": 43.2}
    ]},
    {"smiles": "Cn1nc(C(F)(F)F)cc1C(=O)Nc1ccc(S(=O)(=O)N2CCCC2)cc1", "values": [
      {"measurement": "CC50", "setting": "[1]", "result": "> 300000", "unit": "nM"},
      {"measurement": "Activity", "setting": "Measles morbillivirus [6]", "result": "Active"},
      {"measurement": "EC50", "setting": "Measles morbillivirus [7]", "result": 110, "unit": "nM"},
      {"measurement": "EC50", "setting": "Measles morbillivirus [8]", "result": 35, "unit": "nM"},
      {"measurement": "EC50", "setting": "Morbillivirus canis", "result": 28000, "unit": "nM"},
      {"measurement": "Activity", "setting": "Measles morbillivirus [9]", "result": 99.9, "unit": "%"},
      {"measurement": "Activity", "setting": "Measles morbillivirus [10]", "result": "Active"},
      {"measurement": "EC50", "setting": "Measles morbillivirus [11]", "result": 90, "unit": "nM"},
      {"measurement": "EC50", "setting": "Measles morbillivirus [2]", "result": 240, "unit": "nM"},
      {"measurement": "Activity", "setting": "Measles morbillivirus [12]", "result": "Active"},
      {"measurement": "Activity", "setting": "Escherichia phage T7", "result": "inactive"},
      {"measurement": "EC50", "setting": "[13]", "result": 100, "unit": "nM"},
      {"measurement": "EC50", "setting": "Measles morbillivirus [14]", "result": 140, "unit": "nM"},
      {"measurement": "Activity", "setting": "BSR T7/5 [15]", "result": "Active"},
      {"measurement": "EC50", "setting": "Measles morbillivirus [16]", "result": 50, "unit": "nM"},
      {"measurement": "EC50", "setting": "[17]", "result": 80, "unit": "nM"},
      {"measurement": "Activity", "setting": "Measles morbillivirus [18]", "result": "inactive"},
      {"measurement": "EC50", "setting": "[19]", "result": "> 75000", "unit": "nM"},
      {"measurement": "EC50", "setting": "Measles morbillivirus [20]", "result": 110, "unit": "nM"},
      {"measurement": "Activity", "setting": "Measles morbillivirus [21]", "result": "inactive"},
      {"measurement": "Activity", "setting": "BSR T7/5 [22]", "result": "inactive"},
      {"measurement": "Activity", "setting": "Vero", "result": 20, "unit": "%"},
      {"measurement": "Activity", "setting": "Measles morbillivirus [23]", "result": "Active"},
      {"measurement": "EC50", "setting": "Measles virus genotype A", "result": 240, "unit": "nM"},
      {"measurement": "CC50 at 30 h", "setting": "[5]", "result": "> 500000", "unit": "nM"}
    ]}
  ]
}
